Data taken from PMC10395006 (Archives of toxicology, 2022).
pIC50: −log10 of the molar value.

Legend:
[1] = cited from earlier work
HepG2 cells [2] = system: HepG2 cells
[3] = target: T1, CYP2D6-overexpressing HepG2 cells (Homo sapiens, UniProt P10635)
CYP3A4 = conditions: human liver microsomes
CYP2C19 = CYP2C19 (Homo sapiens, UniProt P33261); conditions: human liver microsomes
[4] = CellTiter-Blue cell viability assay; conditions: human, HepG2 cells
HepG2 cells [5] = experiment: CellTiter-Blue cell viability assay; conditions: 2.5-10 μM, 24 h
HepG2 cells [6] = experiment: Mitochondrial membrane potential; format: cell-based, human; conditions: 2.5-10 μM, 24 h
[7] = system: CYP2C19-overexpressing HepG2 cells; experiment: Mass spectrometry of perhexiline and metabolites in CYP-overexpressing cells; format: in vitro ADME, human; conditions: 5 μM perhexiline, 24 h
[8] = system: CYP2C19-overexpressing HepG2 cells; experiment: Perhexiline toxicity endpoints; format: cell-based, human; conditions: 5–10 μM, 24 h
[9] = system: CYP1A2-overexpressing HepG2 cells; experiment: Perhexiline toxicity endpoints; format: cell-based, human; conditions: 5–10 μM, 24 h
[10] = target: T2, CYP3A4-overexpressing HepG2 cells (Homo sapiens, UniProt P08684); experiment: Mass spectrometry of perhexiline and metabolites in CYP-overexpressing cells; conditions: 5 μM perhexiline, 24 h
[11] = system: ATF6, ERN1, EIF2AK3, ATF4, and DDIT3 mRNA in EV control HepG2 cells; experiment: Quantitative real-time PCR of ER stress genes; format: cell-based, human; conditions: 10 μM, 24 h
[12] = system: CHOP in EV control HepG2 cells; experiment: Western blot of ER stress marker CHOP; format: cell-based, human; conditions: EV control cells upon perhexiline treatment
Procedure, shortened: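 Empty-vector control HepG2 cells seeded at 3 × 10^5 cells/ml in 60 mm plates and treated about 24 h after seeding, with 0.1% v/v DMSO as control. Cells lysed directly in RIPA buffer with protease inhibitor cocktail and total protein quantified. Immunoblotted with primary antibodies against CHOP, using GAPDH as loading reference.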

[13] = system: CYP1A2-overexpressing HepG2 cells; experiment: Mass spectrometry of perhexiline and metabolites in CYP-overexpressing cells; format: in vitro ADME, human; conditions: 5 μM perhexiline, 24 h
HepG2 cells [14] = experiment: Caspase 3/7 activity; format: cell-based, human; conditions: 7.5 or 10 μM, 24 h
[15] = target: T2, CYP3A4-overexpressing HepG2 cells; format: cell-based
[16] = target: T1, CYP2D6-overexpressing HepG2 cells; format: cell-based
HepG2 cells [17] = experiment: Cellular ATP assay; format: cell-based, human; conditions: 24 h
[18] = system: Primary human hepatocytes; experiment: Cellular ATP assay; format: cell-based; conditions: 24 h
[19] = target: T1, CYP2D6-overexpressing HepG2 cells; experiment: Mass spectrometry of perhexiline and metabolites in CYP-overexpressing cells; conditions: 5 μM perhexiline, 24 h
HepG2 cells [20] = experiment: Lactate dehydrogenase; format: cell-based, human; conditions: 2.5-10 μM, 24 h
[21] = ketoconazole (CYP3A4 inhibitor)

T2 sequence (P08684 whole entry): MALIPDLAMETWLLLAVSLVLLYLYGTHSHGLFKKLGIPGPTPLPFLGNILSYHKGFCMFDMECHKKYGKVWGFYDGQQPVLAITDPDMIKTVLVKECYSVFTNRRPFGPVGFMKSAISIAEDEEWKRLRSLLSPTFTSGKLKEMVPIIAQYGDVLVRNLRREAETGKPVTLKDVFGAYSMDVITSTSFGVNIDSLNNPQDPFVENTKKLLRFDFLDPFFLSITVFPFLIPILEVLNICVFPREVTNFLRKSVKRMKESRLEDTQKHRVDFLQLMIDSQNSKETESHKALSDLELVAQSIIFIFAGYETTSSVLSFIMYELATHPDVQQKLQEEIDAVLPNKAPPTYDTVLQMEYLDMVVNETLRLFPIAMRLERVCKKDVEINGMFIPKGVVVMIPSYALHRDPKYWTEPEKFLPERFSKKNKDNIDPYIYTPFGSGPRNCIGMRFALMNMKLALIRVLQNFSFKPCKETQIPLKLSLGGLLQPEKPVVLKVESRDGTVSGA
T1 sequence (P10635 whole entry): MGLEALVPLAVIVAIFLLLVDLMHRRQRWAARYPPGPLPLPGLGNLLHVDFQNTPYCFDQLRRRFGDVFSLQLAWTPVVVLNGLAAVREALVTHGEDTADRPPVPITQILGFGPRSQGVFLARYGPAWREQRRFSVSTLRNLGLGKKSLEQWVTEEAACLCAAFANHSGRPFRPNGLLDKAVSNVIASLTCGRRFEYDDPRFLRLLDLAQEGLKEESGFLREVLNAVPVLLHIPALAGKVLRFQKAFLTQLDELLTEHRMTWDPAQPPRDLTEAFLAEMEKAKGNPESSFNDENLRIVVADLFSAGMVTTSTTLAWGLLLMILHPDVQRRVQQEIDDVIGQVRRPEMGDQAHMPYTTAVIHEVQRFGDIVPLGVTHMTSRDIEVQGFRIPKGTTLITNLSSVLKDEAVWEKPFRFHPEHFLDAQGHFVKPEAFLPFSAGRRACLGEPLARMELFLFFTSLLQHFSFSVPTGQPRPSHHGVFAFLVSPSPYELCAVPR
CYP2C19, sequence (P33261 whole entry): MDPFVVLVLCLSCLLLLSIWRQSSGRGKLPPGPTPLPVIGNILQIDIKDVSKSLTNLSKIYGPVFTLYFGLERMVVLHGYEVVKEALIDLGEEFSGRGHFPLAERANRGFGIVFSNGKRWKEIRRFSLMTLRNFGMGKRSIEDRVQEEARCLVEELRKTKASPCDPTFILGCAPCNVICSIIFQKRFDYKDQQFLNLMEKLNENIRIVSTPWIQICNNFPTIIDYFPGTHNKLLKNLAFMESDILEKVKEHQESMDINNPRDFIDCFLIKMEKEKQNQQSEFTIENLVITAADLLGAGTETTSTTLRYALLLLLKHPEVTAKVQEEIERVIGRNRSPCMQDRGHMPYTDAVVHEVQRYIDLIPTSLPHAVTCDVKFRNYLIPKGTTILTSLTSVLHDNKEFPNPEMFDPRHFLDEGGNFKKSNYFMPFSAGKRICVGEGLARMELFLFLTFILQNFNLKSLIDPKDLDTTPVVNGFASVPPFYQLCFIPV

C1CCC(C(CC2CCCCN2)C2CCCCC2)CC1 (single isomer, unassigned; (-)) [(−)-perhexiline]
clearance relative to the other enantiomer ([1]; attributed to CYP2D6-mediated metabolism, ref Davies et al. 2008): higher clearance rate

OC1CCC([C@@H](CC2CCCCN2)C2CCCCC2)CC1 (stereo in doubt) [cis-OH-Phx]
pIC50 (HepG2 cells [2]): 4.05

O[C@H]1CC[C@H](C(CC2CCCCN2)C2CCCCC2)CC1 (stereo partly drawn) [M1, trans-OH-Phx-1]
increase of M1 compared to EV control cells [3]: 2.6 fold

CC(=O)N1CCN(c2ccc(OCC3COC(Cn4ccnc4)(c4ccc(Cl)cc4Cl)O3)cc2)CC1 (stereo not shown) [ketoconazole]
suppression of formation of M3 (trans-OH-Phx-2) (CYP3A4; ketoconazole 2 μM, perhexiline 30 μM): up to 80% | effect on formation of M1 (trans-OH-Phx-1) (CYP3A4; [21]): reduced | effect on formation of M5 (cis-OH-Phx) (CYP3A4; [21]): did not have effect

C=C(C)[C@@H]1CCC2=CC(=O)C[C@@H](C)[C@]2(C)C1 [nootkatone]
effect on the formation of M1, M3, and M5 (CYP2C19; nootkatone 10 μM (CYP2C19 inhibitor)): did not show significant effect | effect on the relative abundance of trans-OH-Phx (CYP2C19; nootkatone (CYP2C19 inhibitor)): little effect

C1CCC(C(CC2CCCCN2)C2CCCCC2)CC1 (stereo not shown) [perhexiline]
IC50 at 24 h [4]: 8 µM | cell viability (HepG2 cells [5]): significant decrease | mitochondrial membrane potential level (JC-1) (HepG2 cells [6]): significant concentration-dependent decrease | parent perhexiline level vs EV control [7]: significant reduction | protective effect on ATP levels and LDH release vs EV control [8]: little protective effect | protective effect on ATP levels and LDH release vs EV control [9]: little protective effect | parent perhexiline level vs EV control [10]: significant reduction | mRNA levels of ATF6, ERN1, EIF2AK3, ATF4, and DDIT3 (fold change vs DMSO) [11]: significantly elevated | plasma perhexiline beyond 24 h after a single administration ([1]; known extensive metabolizers, ref Cooper et al. 1987): undetectable | CHOP protein level [12]: markedly increased | parent perhexiline level vs EV control [13]: significant reduction | caspase 3/7 activity (HepG2 cells [14]): increase | caspase 3/7 activities, EV control vs CYP3A4 cells [15]: little difference | effect in JC-1 staining vs EV control [15]: marginal protective effect | protective effect on ATP levels and LDH release vs EV control ([15]; 5–10 μM, 24 h): little protective effect | perhexiline-induced increase in CHOP protein vs EV control [16]: greatly reduced | perhexiline-induced increase in ER stress gene mRNA vs EV control ([16]; 10 μM, 24 h): drastically attenuated | perhexiline-induced increase in caspase 3/7 vs EV control ([16]; 24 h): abolished | cellular ATP levels at 10 μM (HepG2 cells [17]; 10 μM): largely depleted | cellular ATP levels (HepG2 cells [17]; 2.5–10 μM): concentration-dependent decrease | concentration at which cytotoxicity was observed starting ([18]; hepatic cells, concentrations ranged from 2.5 μM to 15 μM): 5 µM | lowest concentration at which a decrease in ATP was observed ([18]; primary human hepatocytes, 5 to 15 μM): 5 µM | amount of parent perhexiline relative to EV control [19]: 1% | LDH release (HepG2 cells [20]): concentration-dependent increase

O[C@H]1CC[C@H](C(CC2CCCCN2)C2CCCCC2)CC1 (stereo partly drawn) [trans-OH-Phx]
plasma trans-OH-Phx level post-dosage ([1]; most patients, ref Amoah et al. 1986, Cooper et al. 1984, 1987): undetectable | pIC50 (HepG2 cells [2]): 4.25
